High-throughput results (PubChem)
An excerpt weighted towards active compounds, which were near 1.8% of everything screened.
HKDC1 inhibitor: HKDC1 (human) hexokinase inhibition; recombinant HKDC1, G6PDH/diaphorase resazurin coupled fluorescence; Q2TB90; 340,000 compounds, 0.16% hits; inhibition, % at 20 µM;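 active = inhibition above about 35% when tested at 20 µM, limit read from the data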
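System: Recombinant HKDC1 hexokinase | Amount: HKDC1 at 5 µg/mL | Reagent: Glucose with 1 mM ATP | Doses: Single 20 µM dose | Incubation: Reaction time 90 min, room temperature, protected from light | Signal: Coupled resazurin fluorescence, excitation 525 nm, emission 613 nm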
SUMO1-SIM PPI: SUMO1-SIM interaction modulation; AID 602429; P63165; SUMO1 binding to a labelled peptide, TR-FRET, 1 h; 360,000 compounds, 0.33% hits; inhibition, % at 20 µM; in the data active = inhibition above about 37%
Target sequence (P63165 whole entry, looked up): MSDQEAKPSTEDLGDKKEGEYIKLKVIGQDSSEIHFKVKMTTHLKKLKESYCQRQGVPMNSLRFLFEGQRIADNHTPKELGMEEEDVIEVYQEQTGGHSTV
STEP inh: blocks human striatal-enriched tyrosine phosphatase. recombinant STEP, OMFP fluorogenic substrate, fluorescence. inhibition, % at 20 µM. 360,000 compounds, 0.25% hits. AID 588621;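 active = inhibition at 20 µM, scaled per plate between control wells, above about 37%, limit read from the data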
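Material: STEP (striatal-enriched tyrosine phosphatase) enzyme, cell-free | Medium: 50 mM Bis-Tris pH 6.0 with 2.5 mM DTT and 0.005% Tween 20 | Read-out: Percent inhibition scaled to no-enzyme and uninhibited-enzyme controls, plate-pattern corrected | Signal: Fluorescence read at 480 nm ex / 540 nm em | Times: 20 min reaction, room temperature, in the dark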
LMPTP inh: LMPTP (human) inhibition; 360,000 compounds, 0.22% hits; inhibition, % at 20 µM; recombinant LMPTP-A, OMFP fluorogenic substrate, fluorescence intensity;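 active = compounds that cut the enzyme signal by at least half of the control window in the single-dose screen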
Target sequence (P24666 whole entry, looked up): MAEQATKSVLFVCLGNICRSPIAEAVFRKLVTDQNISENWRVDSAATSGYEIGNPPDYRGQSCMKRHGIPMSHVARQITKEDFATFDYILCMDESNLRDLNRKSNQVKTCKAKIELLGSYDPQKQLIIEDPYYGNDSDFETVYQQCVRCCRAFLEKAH
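Buffer or medium: Bis-Tris pH 6.0, DTT, detergent; Assay system: LMPTP-A enzyme; Quantity: 0.625 nM enzyme; Detection: endpoint fluorescence intensity; Times: 50 min dark incubation at room temperature; Controls: substrate-only low control, DMSO enzyme-plus-substrate high control; Doses: single 20 µM dose; Read-out: percent inhibition versus substrate-only and uninhibited controls; Reagent: 400 µM OMFP.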
Scp-1 inhibitor: blocks human Scp-1 phosphatase activity; inhibition, % at 20 µM; Recombinant Scp1, phosphopeptide, malachite green phosphate absorbance; AID 493091; 340,000 compounds, 0.88% hits;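 active = inhibition above about 50% at 20 µM, limit read from the data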
Target sequence (Q9GZU7 76-261 limits assumed): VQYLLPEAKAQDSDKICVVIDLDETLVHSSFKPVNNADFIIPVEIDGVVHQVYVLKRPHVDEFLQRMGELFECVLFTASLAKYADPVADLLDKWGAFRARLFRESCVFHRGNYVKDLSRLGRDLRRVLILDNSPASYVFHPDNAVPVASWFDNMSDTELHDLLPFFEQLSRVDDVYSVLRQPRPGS
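Test system – truncated SCP-1 phosphatase (76-261aa) · Reagent – Phosphorylated 17-residue peptide substrate · Incubation – 45 min room-temperature reaction, 5 min colour, 30 min stabiliser · Detection – colorimetric phosphate reagent with accelerator and stabiliser, absorbance at 630 nm · Measure – % inhibition at 20 µM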
DNMT1 block: inhibitors of human DNMT1 | 360,000 compounds, 0.83% hits | inhibition (reported as % activation of signal), % at 10 µM | DNMT1 molecular beacon, Hinp1I cleavage, fluorescence; in the data active = inhibition above about 50%
Each line names hits and unclear results; the compound was inactive in the other large screens.

CCOc1ccc(NC(=O)COC(=O)CCN2C(=O)C3CC=CCC3C2=O)cc1OCC (centres undefined)	none
COc1ccc(/C=C2\SC(=S)N(CCCC(=O)Nc3ccc(O)cc3)C2=O)cc1	none
O=c1c2ccccc2sn1-c1ccccc1	Scp-1 inhibitor 65.4
N#C/C(=C(/O)c1ccc(-c2cccc([N+](=O)[O-])c2)o1)c1nc2ccccc2s1	LMPTP inh 52, Scp-1 inhibitor 89
CCOC(=O)N1CCC(NC(=O)c2cc3c(-c4ccc(Cl)cc4)nn(C)c3s2)CC1	SUMO1-SIM PPI 73.1
O=C(c1ccc(Cl)cc1)N(Cc1ccco1)C1CCS(=O)(=O)C1 (centres undefined)	none
CN1CCC[C@H]1CCNc1ccc2c(=O)c3ccccc3n(C)c2c1	SUMO1-SIM PPI 82
CCN(CC)C(=O)COC(=O)c1cc(-c2ccc(OC)cc2)nc2ccccc12	none
CC(C)n1nc(C(=O)Nc2ccc(-n3cnnn3)cc2)c2ccccc2c1=O	none
CCCCNc1ccc2c3c(cccc13)C(=O)N(CCCC)C2=O	DNMT1 block 61
COC(=O)c1ccc2c(c1)C(=O)/C(=C/c1ccc(O)cc1)O2	SUMO1-SIM PPI 47
CCOC(=O)C1=C(O)/C(=C\c2cccs2)N=C1C	none
O=C(O)CCCNC(=O)/C=C/c1ccco1	Scp-1 inhibitor 72, DNMT1 block 88
N#CC(C#N)=C(N)/C(C#N)=C/c1cc(O)c(O)c(O)c1	LMPTP inh 50.6
COc1ccc(C)cc1N1CC(C(=O)Nc2cccc(C(=O)NC3CC3)c2)CC1=O (centres undefined)	none (no result: HKDC1 inhibitor, Scp-1 inhibitor)
CC1(Oc2cccc(C#N)c2)CCN(Cc2ccccc2OC(F)F)C1 (centres undefined)	none (no result: HKDC1 inhibitor, Scp-1 inhibitor)
Cc1ccc(N2C(=O)c3cccc4c(N)ccc(c34)C2=O)c2cccnc12	Scp-1 inhibitor 67
CC(=O)Nc1ccc(C=NNc2nnc(NN=Cc3ccc(NC(C)=O)cc3)c3ccccc23)cc1	SUMO1-SIM PPI 39.5
Cc1cc(C(=O)N/N=C/c2cc(Br)cc(Br)c2OC(=O)c2cccc(F)c2)n[nH]1	LMPTP inh 65, Scp-1 inhibitor 87
O=C(NCC(=O)N1CCN(Cc2ccccc2)CC1)c1ccc(Br)o1	none
CN(C)CCOc1ncnc2c1oc1ccccc12	none
CCOC(=O)C1=CCN(S(=O)(=O)c2ccccc2Cl)C1c1cccc(C)c1 (centres undefined)	none (no result: HKDC1 inhibitor, Scp-1 inhibitor)
O=C1c2ccc3c4c(ccc(c24)C(=O)N1c1ccc(O)cc1)C(=O)N(c1ccc(O)cc1)C3=O	HKDC1 inhibitor 55.8, SUMO1-SIM PPI 88.2
Nc1ncnc2c1ncn2C1O[C@H](CO)[C@@H](O)[C@@H]1O (some centres undefined)	none
C=CC(=O)Nc1cccc(Oc2ccnc3[nH]ccc23)c1	SUMO1-SIM PPI 56.6, STEP inh 54.2
COc1ccc(NS(=O)(=O)c2ccc3c(c2)[C@H]2C=CC[C@H]2[C@@H](c2ccc(C(=O)O)cc2)N3)cc1	SUMO1-SIM PPI 53, DNMT1 block 87
O=c1c2cc(F)ccc2sn1-c1ccccc1	Scp-1 inhibitor 91.6
CCCCCc1ccc(-c2ccc(OC)cc2)nc1	none
COc1cc(C(=O)N/N=C/c2cc([N+](=O)[O-])cs2)cc(OC)c1OC	none
O=C(COC(=O)c1cc(-c2ccco2)nc2ccccc12)NCc1ccccc1	none
O=C(Nc1cccnc1Cl)c1cc(-c2cccc(O)c2)on1	SUMO1-SIM PPI 72
CC(C)(C)[C@H](N)C(=O)N[C@H]1CCC2C3CC=C4C[C@@H](O)CC[C@]4(C)C3CC[C@@]21C (some centres undefined)	SUMO1-SIM PPI 40.9
N#Cc1c(N2CCCC(O)C2)nc(N)c2c(N)nc3c(c12)CC(=O)N3C12CC3CC(CC(C3)C1)C2 (centres undefined)	SUMO1-SIM PPI 56, LMPTP inh 49, DNMT1 block 84
Cc1cc(-c2ccccc2C(=O)O)on1	none
COCC(C)NC(=O)c1ccc2c(c1)S(=O)(=O)c1ccccc1C2=O (centres undefined)	none
